Sampled rows, rich in hits. Any-hit rate of the full collection: about 0.72%.
hIAP activ: increases human intestinal alkaline phosphatase activity; 0.16% of 330,000 active; purified human IAP, CDP-Star luminescence, 30 min; stronger effect = higher value; 1 = vehicle-only enzyme, 0 = enzyme-free background; P09923; activation factor at 10 µM;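 active = activation factor of the enzyme at least 2-fold when tested at 20 µM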
Target sequence (P09923 whole entry, looked up): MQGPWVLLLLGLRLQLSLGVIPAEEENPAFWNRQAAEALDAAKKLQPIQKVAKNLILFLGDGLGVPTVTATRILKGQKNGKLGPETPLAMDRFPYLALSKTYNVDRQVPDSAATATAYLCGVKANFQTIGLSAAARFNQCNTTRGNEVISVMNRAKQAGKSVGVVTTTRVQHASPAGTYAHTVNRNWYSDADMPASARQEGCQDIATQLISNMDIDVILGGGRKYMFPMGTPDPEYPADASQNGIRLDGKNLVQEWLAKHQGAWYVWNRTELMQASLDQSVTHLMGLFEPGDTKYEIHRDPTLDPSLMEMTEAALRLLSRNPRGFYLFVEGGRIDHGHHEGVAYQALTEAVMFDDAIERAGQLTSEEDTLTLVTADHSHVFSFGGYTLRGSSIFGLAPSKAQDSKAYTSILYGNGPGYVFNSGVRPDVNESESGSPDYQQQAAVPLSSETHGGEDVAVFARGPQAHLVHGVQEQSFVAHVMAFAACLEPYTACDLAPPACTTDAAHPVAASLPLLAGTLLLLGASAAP
bIAP inhibitor: blocks bovine intestinal alkaline phosphatase activity; AID 1019; 190,000 tested, under 10 active; purified bovine IAP, CDP-star luminescence, 30 min; inhibition, % at 20 µM;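 active = over 50% inhibition of intestinal alkaline phosphatase at 20 µM in the single-dose screen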
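test system = bovine IAP enzyme | medium = DEA buffer 100 mM, pH 9.8, with MgCl2 1.0 mM, ZnCl2 0.02 mM | detection = luminescence | dosing = single compound dose of 20 µM, 2% DMSO final | incubation = 30 min reaction at room temperature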
bIAP act: intestinal alkaline phosphatase (bovine) activation; purified bovine IAP, CDP-star luminescence, 30 min; stronger effect = higher value; fold of DMSO-control signal, blank-subtracted; 0.17% of 200,000 active; AID 1016; activation factor at 20 µM;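 active = activation factor of 2 or more at 20 µM, a signal rise over negative controls twice the positive control's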
hIAP block: blocks human intestinal alkaline phosphatase; P09923; purified IAP, CDP-Star luminescence, 30 min; inhibition, % at 10 µM; 0.12% of 330,000 active; AID 2544;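 active = inhibition reaching a set limit with compound at 10 µM in the primary screen, cut at about 35% in these data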;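 note: plate controls were DMSO wells with enzyme for no effect and no-enzyme buffer wells for full effect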
mIAP act: increases mouse intestinal alkaline phosphatase activity; muIAP, CDP-Star luminescence, 30 min; stronger effect = higher value; 1 = vehicle-only enzyme signal, 0 = enzyme-free wells; 0.24% of 330,000 active; activation factor at 10 µM;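 active = activation factor of at least 2 at 20 µM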
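System: Mouse IAP enzyme | Also added: CDP-Star substrate | Dosing: Compounds dispensed in DMSO | Schedule: 30 min enzyme-substrate-compound incubation at room temperature | Technique: Chemiluminescence readout | Control set: DMSO-only wells and no-enzyme negative control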
mIAP inh: mouse IAP inhibition; AID 2806; 0.2% of 330,000 active; purified mouse IAP, CDP-Star luminescence, 30 min; inhibition, % at 10 µM;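 active = inhibition of at least 40% at 10 µM in the primary screen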;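 note: plate controls were DMSO with enzyme for no effect and no enzyme wells for full effect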
* marks the source's active call; other numbers are inactive results; i = inactive; · = not tested or not shown.

SMILES | hIAP activ | bIAP inhibitor | bIAP act | hIAP block | mIAP act | mIAP inh
CCN1CCN(CCCNC(=O)c2ccccc2NC(=O)C2=C(C)OCCS2)CC1 | 1 | · | · | -5 | 1 | -3
CC(C)OC(=O)/C(C#N)=C/c1ccc(-c2ccc(SC(F)F)cc2)o1 | 1 | 0 | 1 | -4 | 0.87 | 13
CCC(C)(C)NC(=O)C(c1cccc(OC)c1)N(C(=O)c1ccn[nH]1)c1cccc(OC)c1 (stereo unspecified) | 1.6 | 27 | 0.7 | -60 | 1.2 | -16
Cc1ccccc1Cn1nc(C)c(NC(=O)C2c3ccccc3Oc3ccccc32)c1C | 1.1 | 2 | 1 | -6 | 4.5* | -349
Cc1onc(C(=O)NC2CCCCC2)c1[N+](=O)[O-] | 0.87 | · | · | 13 | 1 | -1
Cc1ccc(C(=O)C(NC(=O)c2ccco2)Nc2sc3c(c2C(N)=O)CCCC3)cc1 (stereo unspecified) | 1.1 | -263 | 3.6* | -12 | 0.89 | 11
O=C(/C=C/c1ccco1)NC(=S)Nc1cccc([N+](=O)[O-])c1 | 1.1 | -3 | 1 | -6 | 0.41 | 60*
COc1ccc(OC)c(S(=O)(=O)N2CCC(C(=O)Nc3cccc(C(F)(F)F)c3)CC2)c1 | 1.1 | 0 | 1 | -11 | 2.6* | -156
COc1ccc(CNC(=S)Nc2ccc(F)c(Cl)c2)cc1 | 1.3 | 10 | 0.9 | -28 | 2.6* | -162
CC(C)N1CC(O)=C(c2nc3ccccc3[nH]2)C1=N | 1 | -122 | 2.2* | -1 | 1.2 | -15
Cc1nc(C(=O)N2CCC(n3nccc3NC(=O)Nc3ccccc3Cl)CC2)cs1 | 1.1 | · | · | -11 | 1.1 | -7
COc1ccc(C(=O)/C(=C/c2cccs2)c2nc3ccccc3o2)cc1 | 0.88 | -2 | 1 | 12 | 0.55 | 46*
CC(OC(=O)CCCNC(=O)c1ccc(Cl)cc1)C(=O)N(C)Cc1ccccc1 (stereo unspecified) | 1 | · | · | -1 | 1 | -2
C=C(C(=O)c1ccccc1)C(C)C(=C)C(=O)c1ccccc1 | · | -13 | 1.1 | · | · | ·
COc1cccc(CNC(=O)CCC2CCCN(C(=O)c3cc(C)on3)C2)c1 (stereo unspecified) | 1.1 | -1 | 1 | -5 | 1.1 | -14
CCOc1ccc2[nH]c3c(NCCC(C)C)ncnc3c2c1 | 1.6 | · | · | -61 | 2.2* | -122
COc1ccc(CCNC(=O)c2cc(-c3ccccc3)c(N3CCOCC3)s2)cc1OC | 1.4 | · | · | -43 | 2.2* | -115
CCOc1ccc(CCNC(=O)C2CC(C)=CCC2C(=O)O)cc1OCC (stereo unspecified) | 1 | · | · | 0 | 1 | -3
CN(C)c1ccc(/C=C/c2ccc3ccccc3[n+]2C)cc1 | 0.93 | 17 | 0.8 | 7 | 0.58 | 42*
Cc1ccc(/C=N/n2c(C3CCCCC3)n[nH]c2=S)cc1 | 0.79 | · | · | 21 | 0.98 | 2
C#CCOCCOCCOCCNc1nc(N2CCN(C(=O)CCCCCCCCCCNC(=O)Cn3cc(CCCCCN)nn3)CC2)nc(N2CCN(C(=O)CCCCCCCCCCNC(=O)[C@@H](CCC(=O)O)n3cc(CCCCCN)nn3)CC2)n1 | 0.97 | · | · | 3 | 1.4 | -42
O=C(NNC(=O)c1cccc2ccccc12)c1ccc(-c2ccccc2)cc1 | 1.6 | 24 | 0.8 | -58 | 0.93 | 7
COc1cccc(-n2c(Cc3cc(=O)[nH]c(=O)[nH]3)nnc2SCc2cccc(C(F)(F)F)c2)c1 | 0.78 | 2 | 1 | 22 | 0.99 | 1
O=C(Nc1ccccc1)Nc1ccc(S(=O)(=O)N2CCCCC2)cc1 | 0.94 | 17 | 0.8 | 6 | 2.4* | -140
CC(C)CCNC(=O)c1ccc2c(SCC(=O)O)c3c(nc2c1)CCCC3 | 0.94 | -139 | 2.4* | 6 | 0.93 | 7
SMILES | hIAP activ | bIAP inhibitor | bIAP act | hIAP block | mIAP act | mIAP inh
OCCNc1ncnc2c1c(-c1ccccc1)c(-c1ccccc1)n2Cc1ccco1 | 0.83 | -13 | 1.1 | 17 | 1 | -1
COc1ccc(NC(=O)Nc2cccc3c2O[C@H](CN(C)S(=O)(=O)c2ccc(OC)cc2)[C@@H](C)CN([C@H](C)CO)C3=O)cc1 | 1.2 | · | · | -18 | 1.1 | -6
COc1ccc(/C=C/C(=O)c2ccc(C)c([N+](=O)[O-])c2)cc1O | 0.87 | 24 | 0.8 | 13 | 0.82 | 18
Cc1ccc2ncccc2c1 | 1.1 | · | · | -9 | 1.1 | -10
O=C(CCc1nc(-c2ccccc2Cl)no1)Nc1cccnc1 | 1.2 | · | · | -16 | 1 | -4
C[C@H](CO)N1C[C@H](C)[C@@H](CN(C)S(=O)(=O)c2ccc(F)cc2)Oc2ccc(NC(=O)Nc3ccc4c(c3)OCO4)cc2C1=O | 1.1 | · | · | -10 | 2.5* | -147
Cc1cc([N+](=O)[O-])cc(/C=N\NC(=O)C2COc3ccccc3O2)c1O (stereo unspecified) | 1.3 | · | · | -34 | 0.58 | 42*
O=C(CCc1nnc(-c2ccc3c(c2)OCO3)o1)N1CCC(c2ccc(F)cc2)C1 (stereo unspecified) | 1 | 6 | 0.9 | -1 | 0.96 | 4
CCOC(=O)CNC(=O)N1CCCC(C(=O)c2cccc(Cl)c2)C1 (stereo unspecified) | 1.1 | -14 | 1.1 | -8 | 0.94 | 6
N#Cc1sc2nc(-c3ccccc3)cc(-c3ccco3)c2c1N | 0.96 | 11 | 0.9 | 4 | 0.52 | 48*
O=C(/C=C/c1ccco1)NC(=S)Nc1ccccc1N1CCCC1 | 1 | 3 | 1 | -2 | 0.89 | 11
Oc1ccccc1N=N/C(=N/Nc1ccccc1O)c1ccccc1 | 0.95 | · | · | 5 | 0.96 | 4
CCC(CO)[n+]1c(C)cc(/C=C2\Sc3ccccc3N2Cc2ccccc2)cc1C (stereo unspecified) | · | 9 | 0.9 | · | · | ·
CCN(CC)S(=O)(=O)c1ccc(NC(=O)CCC2CCCCC2)cc1 | · | -128 | 2.3* | · | · | ·
CSc1nnc(-c2ccco2)c(-c2ccco2)n1 | 0.96 | 14 | 0.9 | 4 | 0.55 | 46*
O=C1CCC/C(=N/NC(=O)c2sc3ccccc3c2Cl)C1 | 2.8* | · | · | -177 | 1.1 | -5
O=C(N/N=C/C=C/c1ccccc1)c1n[nH]c2c1CCC2 | 2.1* | -39 | 1.4 | -108 | 1.1 | -7
CC1CCCCC1NC(=S)Nc1ccc(SC(F)F)cc1 (stereo unspecified) | 1.1 | 21 | 0.8 | -10 | 3.3* | -227
O=C(CNC(=S)N(CCCN1CCOCC1)Cc1cccs1)NC1CC1 | 1.2 | 5 | 1 | -20 | 0.83 | 17
COC(=O)c1ccc(NC(=S)NCCC2=CCCCC2)cc1 | 1.2 | -6 | 1.1 | -18 | 2.5* | -147
O=C(Nc1ccc(Cl)c(C(F)(F)F)c1)NC1CC2CCCC(C1)N2C1CC1 (stereo unspecified) | 0.92 | · | · | 8 | 4.4* | -337
COc1ccc2c(ccn2S(=O)(=O)c2ccccc2)c1 | 1 | · | · | -1 | 0.98 | 2
CC(C)C1Cc2c(C#N)c(N)sc(=S)c2CO1 (stereo unspecified) | 1.1 | 37 | 0.6 | -10 | 0.6 | 40*
COc1ccc(C(=O)O)cc1S(=O)(=O)Nc1ccc(N2CCCCC2)cc1 | 1.2 | · | · | -21 | 1.1 | -6
CCOC(=O)C1=C(N)n2c(s/c(=C/c3ccco3)c2=O)=C(C(=O)OC)C1c1ccco1 (stereo unspecified) | · | 29 | 0.7 | · | · | ·
O=C(Cc1cccc2ccccc12)N/N=C/c1ccc(OC(=O)/C=C/c2ccco2)cc1 | 0.94 | 7 | 0.9 | 6 | 0.37 | 63*

Screening data as filed in PubChem BioAssay.
